Measurements of several laboratories.
Target: MAP kinase-activated protein kinase 3 (MAPKAPK3, Homo sapiens, UniProt Q16644)

The inhibition of `CCCS(=O)(=O)Nc1ccc(F)c(C(=O)c2c[nH]c3ncc(-c4ccc(Cl)cc4)cc23)c1F` is reported as < 10% (enzyme activity; inhibitor; 1 µM).
`CCN(CC)CCNC(=O)c1c(C)[nH]c(/C=C2\C(=O)Nc3ccc(F)cc32)c1C` has an inhibition of 6% (enzyme activity; inhibitor; 10 µM).
`FC(F)(F)Oc1cccc(-c2cnc3ccc(-c4ccncc4)nn23)c1` gave an activity vs control of 107% (enzyme activity; inhibitor; radiometric; 1 µM).
With `FC(F)c1nc2ccccc2n1-c1nc(N2CCOCC2)nc(N2CCOCC2)n1` the remaining activity was 97% (enzyme activity; inhibitor; 10 µM).
For `COc1cc(Nc2cnc(C#N)c(O[C@H](C)CN(C)C)n2)ncc1-c1cnn(C)c1`, the remaining activity was 96% (enzyme activity; inhibitor; radiometric; 1 µM).
With `Cc1ccc(Nc2nccc(N(C)c3ccc4c(C)n(C)nc4c3)n2)cc1S(N)(=O)=O` the inhibition was -8% (enzyme activity; inhibitor; 0.3 µM).
For `CCCCNc1ncc2c(-c3ccc(F)cc3)nn(C[C@H]3CC[C@H](N)CC3)c2n1`, the inhibition was 6.1% (target engagement in cells; inhibitor; chemoproteomics; 20 mM).
`CCN(CC)c1ccc(C2=NNC(=O)CC2C)cc1[N+](=O)[O-]` (stereo not drawn) has a remaining activity of 100% (enzyme activity; inhibitor; 10 µM).
The activity vs control of `COc1cc(/C=C/C(=O)CC(=O)/C=C/c2ccc(O)c(OC)c2)ccc1O` is reported as 76% (enzyme activity; inhibitor; 1 µM).
With `O=C(Nc1cnn(-c2csc(C(=O)NC3COC3)c2)c1)Nc1ccccc1Cl` the remaining activity was 83.5% (enzyme activity; inhibitor; 5 µM).
`Oc1cccc(-c2nc(N3CCOCC3)c3oc4ncccc4c3n2)c1` has a remaining activity of 100% (enzyme activity; inhibitor; 10 µM).
`COc1cc2ncnc(Nc3ccc(Oc4ccccc4)c(C)c3C)c2cc1OC` has an inhibition of -14% (enzyme activity; inhibitor; 1 µM).
`Cc1cc(NC(=O)c2cccc3cc(-c4cccc5[nH]nc(N)c45)ccc23)ccc1F` gave an activity vs control of 96% (enzyme activity; inhibitor; 0.1 µM).
The inhibition of `CNC(=O)c1cc(Oc2ccc(NC(=O)Nc3ccc(Cl)c(C(F)(F)F)c3)cc2)ccn1` is reported as -3% (enzyme activity; inhibitor; 0.3 µM).
For `CC(C)(C)c1nc2c(s1)c1nc(N)ncc1c1ccc(NS(=O)(=O)c3c(F)cccc3F)c(F)c12`, the remaining activity was 93% (enzyme activity; inhibitor; radiometric; 1 µM).
With `O=C1NC(=O)c2cc(Nc3ccc(F)cc3)c(Nc3ccc(F)cc3)cc21` the remaining signal was 95.9% (cell-free assay; 0.5 µM).
`CC/C(=N\NC(=O)NCc1cccc(O)c1)c1ccc(O)c(C)c1O` has an inhibition of -6% (enzyme activity; inhibitor; 0.1 µM).
`Cc1ccc(NC(=O)c2ccc(C)c(C(F)(F)F)c2)cc1C#Cc1nn(C2CCC(O)CC2)c2ncnc(N)c12` (stereo not drawn) has a remaining signal of 96% (cell-free assay; 10 µM).
